Experimental findings from ChEMBL document CHEMBL4261600 (Eur J Med Chem, 2018) are described below.

Series [1] addresses High affinity nerve growth factor receptor (Homo sapiens) (UniProt P04629). Description: Binding affinity to wild-type human partial length TRKA (G475 to G790 residues) expressed in mammalian expression system assessed as remaining unbound target protein level at 1000 nM by Kinomescan method relative to control.
Series [2] is described as follows: AUC (0 to infinity) in mouse at 3 mg/kg, iv by LC-MS/MS analysis. Further details: dose 3 mg/kg, route intravenous, time infinity. It is filed as ADME, organism-based. The following applies: in vivo. The gist of the method:
(§1)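 Non-compartmental PK. Male SD rats 190-210 g, mice and beagle dogs acclimatized one week, fasted 12 h with water, split into iv and po groups (mice 48, rats 6, dogs 6). iv 3/3/2 mg/kg (mice/rats/dogs); po 10/20/10 mg/kg; vehicle DMSO in 5% glucose water. Blood at 2 or 5 to 720 min; plasma protein-precipitated with methanol, caffeine internal standard, LC-MS/MS.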

Series [3] concerns the target Tyrosine-protein kinase Lyn (Homo sapiens) (UniProt P07948). Description: Binding affinity to wild-type human partial length LYN (C219 to Q511 residues) expressed in bacterial expression system assessed as remaining unbound target protein level at 1000 nM by Kinomescan method relative to control. The gist of the method:
(§2)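 KINOMEscan binding panel of 468 kinases/mutants. Inhibitor was tested at a single concentration of 1 μM. Binding is reported as percent of control, defined relative to a DMSO control.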

Series [4] can be described thus: Tmax in Sprague-Dawley rat at 20 mg/kg, po by LC-MS/MS analysis. It counts as ADME, organism-based. The following applies: in vivo.
The target of series [5] is Ephrin type-A receptor 8 (Homo sapiens) (UniProt P29322). Description: Binding affinity to wild-type human partial length EPHA8 (Q608 to C920 residues) expressed in bacterial expression system assessed as remaining unbound target protein level at 1000 nM by Kinomescan method relative to control.
The target in series [6] is Microtubule-associated serine/threonine-protein kinase 1 (Homo sapiens) (UniProt Q9Y2H9). Description: Binding affinity to wild-type human partial length MAST1 (S346 to V730 residues) expressed in mammalian expression system assessed as remaining unbound target protein level at 1000 nM by Kinomescan method relative to control.
Series [7] has as its target Serine/threonine-protein kinase 36 (Homo sapiens) (UniProt Q9NRP7). The experiment in a line: Binding affinity to wild-type human partial length STK36 (M1 to T271 residues) expressed in bacterial expression system assessed as remaining unbound target protein level at 1000 nM by Kinomescan method relative to control.
The test system of series [8] is Receptor-type tyrosine-protein kinase FLT3 (Homo sapiens), P36888 [D835Y]. Description: Binding affinity to human partial length FLT3 D835Y mutant (Q580 to Y969 residues) expressed in bacterial expression system assessed as remaining unbound target protein level at 1000 nM by Kinomescan method relative to control. Put shortly:
(§3)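 KINOMEscan competition-binding profiling across the panel of 468 kinases and mutants, with inhibitor tested at 1 μM. Binding is expressed as percent of control, with DMSO as the reference control.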

Series [9] has as its system Receptor-type tyrosine-protein kinase FLT3 (Homo sapiens), P36888 [UNDEFINED MUTATION]. The experiment in a line: Binding affinity to human partial length FLT3 ITD/F691L double mutant expressed in bacterial expression system assessed as remaining unbound target protein level at 1000 nM by Kinomescan method relative to control. The gist of the method:
as §3

In series [10] the test system is Epidermal growth factor receptor (Homo sapiens), P00533 [L858R,T790M]. The experiment in a line: Binding affinity to human partial length EGFR L858R/T790M double mutant (R669 to V1011 residues) expressed in mammalian expression system assessed as remaining unbound target protein level at 1000 nM by Kinomescan method relative to control. Put shortly: as §3
For series [11], the species on record is Homo sapiens. The experiment in a line: Induction of apoptosis in human MEC1 cells assessed as decrease in MCL-1 level after 2 hrs by immunoblotting analysis. It is filed as functional, cell-based. In general terms: In western blotting, separated proteins are transferred to a membrane and probed.
The target of series [12] is Ribosomal protein S6 kinase alpha-4 (Homo sapiens) (UniProt O75676). Description: Binding affinity to wild-type human partial length N-terminal RPS6KA4 kinase domain 1 expressed in bacterial expression system assessed as remaining unbound target protein level at 1000 nM by Kinomescan method relative to control.
Series [13] relates to Mycobacterium tuberculosis. The experiment in a line: Binding affinity to wild-type Mycobacterium tuberculosis partial length PKNB (M1 to G279 residues) expressed in mammalian expression system assessed as remaining unbound target protein level at 1000 nM by Kinomescan method relative to control. Put shortly: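 KINOMEscan competition binding panel run at 1 μM inhibitor; binding reported as percent of DMSO control (remaining target bound versus vehicle).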

In series [14] the target is Cyclin-dependent kinase 5/CDK5 activator 1 (Homo sapiens, UniProt Q00535). Description: Inhibition of recombinant full length His/GST-tagged human CDK5/p25 expressed in baculovirus expression system.
Series [15] has as its target Glycogen synthase kinase-3 alpha (Homo sapiens) (UniProt P49840). The experiment in a line: Binding affinity to wild-type human full length GSK3A (M1 to S483 residues) expressed in bacterial expression system assessed as remaining unbound target protein level at 1000 nM by Kinomescan method relative to control. The gist of the method:
(§4)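 KINOMEscan competition binding profile across a panel of 468 kinases and mutants, with the inhibitor tested at a single concentration of 1 μM. Binding is reported as percent of control, meaning signal relative to a DMSO control.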

Series [16] deals with Tyrosine-protein kinase ABL1 (Homo sapiens), P00519 [H396P]. The experiment in a line: Binding affinity to human non-phosphorylated ABL1 H396P mutant (S229 to K512 residues) expressed in mammalian expression system assessed as remaining unbound target protein level at 1000 nM by Kinomescan method relative to control. Put shortly:
as §3

Series [17] has as its target Calcium/calmodulin-dependent protein kinase kinase 2 (Homo sapiens) (UniProt Q96RR4). Description: Binding affinity to wild-type human partial length CAMKK2 (D65 to V471 residues) expressed in bacterial expression system assessed as remaining unbound target protein level at 1000 nM by Kinomescan method relative to control. Put shortly:
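Profiled in a KINOMEscan binding panel with the inhibitor at a single concentration of 1 μM. Binding to each kinase was read out as percent of control, relative to a DMSO control. Strong binders were defined as those with a percent control value below 1.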

Series [18] concerns the target Mitogen-activated protein kinase kinase kinase kinase 2 (Homo sapiens) (UniProt Q12851). The experiment in a line: Binding affinity to wild-type human partial length MAP4K2 (M1 to G318 residues) expressed in mammalian expression system assessed as remaining unbound target protein level at 1000 nM by Kinomescan method relative to control. The gist of the method:
as §2

In series [19] the target is Casein kinase II subunit alpha' (Homo sapiens) (UniProt P19784). The experiment in a line: Binding affinity to wild-type human full length CSNK2A2 (M1 to R350 residues) expressed in mammalian expression system assessed as remaining unbound target protein level at 1000 nM by Kinomescan method relative to control. The gist of the method: as §4
In series [20] the target is Ephrin type-A receptor 2 (Homo sapiens) (UniProt P29317). The experiment in a line: Binding affinity to wild-type human partial length EPHA2 (T593 to V891 residues) expressed in bacterial expression system assessed as remaining unbound target protein level at 1000 nM by Kinomescan method relative to control.
Series [21] in a line: AUC (0 to infinity) in mouse at 10 mg/kg, po by LC-MS/MS analysis. It is filed as ADME, organism-based. The following applies: in vivo. Also on record: dose 10 mg/kg, route oral, time infinity. The gist of the method: as §1

The structures appear in SMILES notation.

As a reminder, the AUC(0-inf) is the area under the concentration-time curve extrapolated to infinity. Usually Tmax stands for the time from dosing to the highest level. Broadly, the IC50 is the point on the concentration scale where inhibition reaches its midpoint. Turning to `COCCN[C@H]1CC[C@H](Nc2cc(-c3csc(NCC4(C#N)CCOCC4)n3)c(Cl)cn2)CC1`, the Activity in series [1] came out at 71%; in [3], 86%; in series [5], 92%; in series [6], 88%; in [7], 83%; in series [8], 100%. The Activity in series [9] was 75%; in [10], 100%; in series [11], “Dose-dependent effect”; in series [12] it was 92%; in [13] it was 84%; in [15], 68%. Further, the Activity in series [16] stood at 75%; in series [17], 100%; in [18], 56%; in [19] it was 99%; in series [20] it was 84%. Further, the AUC(0-inf) came out at 408 ng·h/mL in series [2] and 612 ng·h/mL in [21]. The Tmax in [4] is 3.33 h. For the same compound, the IC50 in [14] came to 4.64 µM.
